# A selection: hits, their analogues and other compounds. The true share with any hit is near 0.83%.
# ABCB1 inh – human ABCB1 inhibition, ABCG2 as counter-screen; CCRF-Adr cells, JC-1 efflux, flow cytometry; inhibition, % at 6.6 µM; 190,000 tested, 0.067% active; AID 1326; in the data active means inhibition above about 40%;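 further: 0% = vehicle and 100% = reference inhibitor; higher value means more JC-1 retained so stronger ABCB1 efflux block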
# RGS8-Gao – regulators of human RGS8-Galphao interaction. response (percent of control binding), % at 10 µM. 220,000 tested, 0.34% active. multiplexed bead flow cytometry, RGS8-Galphao binding; actives lie on both sides. AID 1423. P09471; in the data active means response below about 60% or above about 140%; inactive means in between;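 further: Galphao activated as the GDP aluminium fluoride complex binding bead-coupled RGS8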
# ABCG2 block – blocks JC-1 efflux by human ABCG2 transporter. inhibition, % at 6.6 µM. Q9UNQ0. 190,000 tested, 0.1% active. IgMXP3 cells, flow cytometry;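 active means inhibition above 80%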;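 further: 0% = DMSO and 100% = nicardipine control wells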
# Target sequence (Q9UNQ0 whole entry, looked up): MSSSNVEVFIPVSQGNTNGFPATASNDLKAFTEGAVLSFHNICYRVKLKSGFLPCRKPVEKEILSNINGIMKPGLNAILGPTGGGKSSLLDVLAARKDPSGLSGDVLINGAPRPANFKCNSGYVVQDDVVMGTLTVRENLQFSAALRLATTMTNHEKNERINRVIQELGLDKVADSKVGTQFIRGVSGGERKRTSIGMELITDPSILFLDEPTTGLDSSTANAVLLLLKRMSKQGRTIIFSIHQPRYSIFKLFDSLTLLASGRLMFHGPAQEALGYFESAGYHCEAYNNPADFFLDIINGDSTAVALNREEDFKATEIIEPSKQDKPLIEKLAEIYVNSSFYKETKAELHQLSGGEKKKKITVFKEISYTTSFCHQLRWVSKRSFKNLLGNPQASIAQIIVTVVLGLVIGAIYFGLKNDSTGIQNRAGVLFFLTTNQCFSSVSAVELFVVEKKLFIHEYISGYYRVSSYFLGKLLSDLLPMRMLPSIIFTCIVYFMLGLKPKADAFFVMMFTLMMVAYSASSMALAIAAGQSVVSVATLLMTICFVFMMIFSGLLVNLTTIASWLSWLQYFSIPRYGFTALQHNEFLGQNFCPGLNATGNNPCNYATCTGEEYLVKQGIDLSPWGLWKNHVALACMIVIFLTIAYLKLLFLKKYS
#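 Measure – % inhibition of efflux relative to nicardipine and DMSO · Test system – ABCG2 IgMXP3 and barcoded ABCB1 CCRF-Adr cell mix · Control set – nicardipine as high control, DMSO as low control · Compound – one concentration, 6.6 µM final · Signal – flow cytometry of retained JC-1 fluorescence · Timing – 10 min exposure at 25 °C with rotation, no wash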
# RGS16-Gao HTS – modulates binding between human RGS16 and Galphao; O15492+P09471; bead-based flow cytometry RGS16-Galphao binding, fluorescence; actives lie on both sides; binding response (% of control), % at 10 µM; 220,000 tested, 0.38% active; AID 1441; call rule not given here;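 further: Galphao activated by GDP with aluminum fluoride before binding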
# RGS4-Gao reg – modulates binding of RGS4 to human Galphao. P09471. Multiplexed bead flow cytometry; actives lie on both sides. 220,000 tested, 0.33% active. binding response (% of control), % at 10 µM; in the data active means binding response below about 49% or above about 150%; inactive means in between;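 further: fluorescent Galphao activated with aluminum fluoride binding bead-coupled RGS4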
# RGS7-Gao reg – regulators of human RGS7-Galphao interaction; 220,000 tested, 0.35% active; binding response (% of control), % at 10 µM; Multiplexed bead flow cytometry, RGS7-Galphao binding; actives lie on both sides; in the data active means binding response below about 49% or above about 150%; inconclusive means no clear call, values can overlap the other calls; inactive means in between;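 further: fluorescent Galphao held in activated GDP-AlF4 state binding bead-coupled RGS7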
# ABCB1 single pt – inhibits human ABCB1 efflux, confirmed at single point | shares compounds with ABCG2 block | inhibition, % at 6.6 µM | 270 tested, 7% active | CCRF-Adr cells, JC-1 efflux, flow cytometry | AID 1451;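 active means inhibition of pump activity above 50%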;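 further: 0% = DMSO and 100% = nicardipine full pump inhibition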
# ABCG2 confirm – confirmation of human ABCG2 transporter inhibitors, ABCB1 counter-screen | 270 tested, 6% active | shares compounds with ABCG2 block | inhibition, % at 6.6 µM | AID 1453 | IgMXP3 cells, JC-1 efflux, flow cytometry;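 further: 0% = DMSO wells and 100% = nicardipine pump inhibitor wells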
# IgMXP3 fluor – IgMXP3 autofluorescence flag for ABCG2 confirmation | 270 tested, 30% active | fluorescence at 6.6 µM | shares compounds with ABCG2 block | IgMXP3 cells, compound autofluorescence 488/530 nm, flow; stronger effect = higher value;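 active means fluorescence in ABCG2-expressing cells above the plate's control-well mean plus 3 SD, cut at about 15 in these data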;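 further: median cell fluorescence with compound minus that of DMSO-treated control cells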
# CCRF-Adr fluor – counter-screen for ABCB1 inhibitors: compound fluorescence in CCRF-Adr cells; 270 tested, 30% active; compound autofluorescence 488/530 nm, flow cytometry; stronger effect = higher value; AID 1483; shares compounds with ABCG2 block; fluorescence at 6.6 µM;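 active means fluorescence beyond the plate control mean plus 3 SD, with a fluorescence-to-maximum score over 2, cut at about 25 in these data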
# RGS-Gao – modulates binding between human RGS4 and Galphao; RGS4–Galpha-o binding response, % at 10 µM; multiplexed bead flow cytometry, RGS–Galpha-o binding; AID 1504; 1,600 tested, 99% active; shares compounds with RGS16-Gao HTS; call rule not given here;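 further: fluorescently labeled Galpha-o bound to GDP with aluminium fluoride binding biotinylated RGS beads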
# Avidin counter – biotin-avidin bead binding disruption counter-screen. shares compounds with RGS16-Gao HTS. streptavidin beads, fluorescein-biotin binding, flow cytometry. inhibition, % at 10 µM. 1,700 tested, under 10 active;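 further: median green fluorescence of gated singlet beads compared with DMSO control wells; 0% = DMSO wells and 100% = complete loss of bead fluorescence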
# RGS8-Gao confirm – confirmation of regulators of human RGS8-Galphao interaction. shares compounds with RGS16-Gao HTS. bead-based flow cytometry RGS8-Galphao binding, fluorescence; actives lie on both sides. binding response (% of control), % at 10 µM. 1,700 tested, 3% active; in the data active means binding response below about 72% or above about 130%; inactive means in between;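 further: Galphao activated as GDP AlF4 complex before binding bead RGS8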
# RGS7-Gao single – RGS7-Galphao interaction regulation, single point confirmation | bead-based flow cytometry RGS7-Galphao binding; actives lie on both sides | shares compounds with RGS16-Gao HTS | response (percent of control binding), % at 10 µM | AID 1837 | 1,700 tested, 7.8% active; in the data active means response below about 75% or above about 130%; inactive means in between;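 further: fluorescent Galphao activated with GDP and aluminum fluoride binding bead-coupled RGS7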
# RGS16-Gao conf – confirmation of regulators of human RGS16-Galphao interaction. shares compounds with RGS16-Gao HTS. bead-based flow cytometry, RGS16-Galphao binding; actives lie on both sides. response (% of control binding), % at 10 µM. 1,700 tested, 4% active; in the data active means response below about 74% or above about 130%; inactive means in between;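 further: Galphao activated as the GDP aluminium fluoride complex binding bead-coupled RGS16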
# RGS4-Gao single – confirmation of regulators of human RGS4-Galphao interaction | binding response (% of control), % at 10 µM | AID 1840 | RGS4-Galphao binding, multiplexed bead flow cytometry; actives lie on both sides | shares compounds with RGS16-Gao HTS | 1,700 tested, 4% active; in the data active means binding response below about 74% or above about 130%; inactive means in between
# RGS19-Gao single – confirmation of regulators of human RGS19-Galphao interaction; shares compounds with RGS16-Gao HTS; bead-based flow cytometry RGS19-Galphao binding; actives lie on both sides; response (percent of control binding), % at 10 µM; 1,700 tested, 5% active; AID 1841; in the data active means response below about 50% or above about 160%; inactive means in between;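 further: 100% = no compound control and 0% = blank background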
# The depositor's hits bear a star; ? = inconclusive; nt = not tested or not shown; + = active, no number; [ ] = dose if it differs, or a comment.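 How the source made its calls, unless noted: active means inhibition above 50%; inactive means the rest.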
SMILES,ABCB1 inh,RGS8-Gao,ABCG2 block,RGS16-Gao HTS,RGS4-Gao reg,RGS7-Gao reg,Avidin counter,RGS8-Gao confirm,RGS7-Gao single,RGS16-Gao conf,RGS4-Gao single,RGS19-Gao single,others
Cc1nn(-c2ccccc2)c(C)c1NC(=O)c1cccs1,1,80,2,-7.9*,82,88,0,101,103,100,103,101,RGS-Gao=82*
CCOC(=O)c1c(NC(=O)C2CCCO2)sc(C(N)=O)c1C (stereo not given),0,133,-1,295*[activator],111,113,-1,100,88,100,93,93,RGS-Gao=111*
Cc1ccc(N=N/C(=C\O)C(=O)c2ccc(Cl)cc2)cc1,0,59*,2,43,42*,45*,-2,99,98,102,102,111,
Cc1nn(-c2ccccc2)c(C)c1NC(=O)Cc1cccs1,3,68,25,58,56,55,nt,nt,nt,nt,nt,nt,
COc1ccccc1OCCOCCOc1ccc(C)cc1Br,1,80,9,22*,89,89,-2,101,98,100,101,96,RGS-Gao=89*
Cc1cc(Oc2ccc(C#N)cc2)nc(N2CCOCC2)n1,1,55*,7,45,41*,43*,0,100,84,97,89,107,
O=[N+]([O-])c1ccc(N2CCOCC2)c(S(=O)(=O)N2CCOCC2)c1,1,100,3,95,98,102,nt,nt,nt,nt,nt,nt,
CC(=O)Nc1ccccc1NS(=O)(=O)c1ccccc1[N+](=O)[O-],0,100,0,123,158*[activator],401*[activator],3,104,102,100,103,106,
CC(O)C(=O)NCCOCCOCCNC(=O)C(C)O (stereo not given),0,104,1,104,109,104,nt,nt,nt,nt,nt,nt,
CCCC(=O)OCC(=O)c1[nH]c(C)c(C(C)=O)c1C,0,100,0,101,99,?,nt,nt,nt,nt,nt,nt,
OC(COc1ccc(Br)cc1)CN1CCOCC1 (stereo not given),0,nt,0,nt,nt,nt,3,104,101,108,101,101,
Cc1nn(-c2ccccc2)c2nc(-c3cccs3)cc(C(=O)NN)c12,-2,96,-4,102,115,198*[activator],-1,102,103,100,102,108,RGS-Gao=115*
CCCn1nc(C(=O)OCC(=O)c2c(N)n(C)c(=O)n(C)c2=O)c2ccccc2c1=O,1,99,8,106,96,94,nt,nt,nt,nt,nt,nt,
CSCC[C@H](NC(=O)Nc1ccc(Oc2ccccc2)cc1)C(=O)O,nt,106,nt,108,110,?,nt,nt,nt,nt,nt,nt,
CCOc1ccc(NC(=O)c2cc(F)c(F)cc2Cl)cc1OCC,1,98,11,98,98,?,nt,nt,nt,nt,nt,nt,
COc1ccccc1/C=c1\sc2nc(-c3ccco3)nn2c1=O,0,nt,-2,nt,nt,nt,2,97,89,94,92,83,
O=C(Cn1c2[n+](c3ccc(C(F)(F)F)cc31)CCCCC2)Nc1ccccc1,1,101,3,106,105,104,nt,nt,nt,nt,nt,nt,
CCCC(=O)c1ccc(O)cc1O,nt,90,nt,90,93,?,nt,nt,nt,nt,nt,nt,
COc1ccc(CCNC(=O)/C(=C/c2cccnc2)NC(=O)c2ccccc2)cc1,1,127,6,226*[activator],110,108,-2,103,107,104,103,92,RGS-Gao=110*
CCc1nnc(NC(=O)c2cc(S(=O)(=O)N3CCOCC3)ccc2N2CCCCC2)s1,69*,393*[activator],77,+[activator],+[activator],+[activator],3,104,77,89,88,58,ABCB1 single pt=3;ABCG2 confirm=15;IgMXP3 fluor=-1;CCRF-Adr fluor=-0.79
CCNC(=O)c1c(NC(=O)C2COc3ccccc3O2)sc2c1CCCC2 (stereo not given),1,185*[activator],6,-528,170*[activator],155*[activator],0,105,110,104,105,95,
Cc1c(NS(=O)(=O)c2ccc3c(c2)c(=O)n(C)c(=O)n3C)c(=O)n(-c2ccccc2)n1C,0,101,-1,102,102,97,nt,nt,nt,nt,nt,nt,
O=C(O)C1CCCN1S(=O)(=O)c1ccc2[nH]c(=O)c(=O)[nH]c2c1 (stereo not given),0,133,1,161,158*[activator],144,1,102,102,100,102,79,
O=[N+]([O-])c1ccc(Sc2ccccc2)nc1,nt,103,6,106,100,98,nt,nt,nt,nt,nt,nt,
N#Cc1c(-c2ccccc2)nc(N2CCOCC2)[nH]c1=O,2,107,8,116,107,103,nt,nt,nt,nt,nt,nt,
O=C(CCn1nnc2ccccc21)N1CCN(c2ccccc2)CC1,0,nt,2,nt,nt,nt,0,102,106,102,102,102,

# Source: PubChem BioAssay
